The nature of data set [1]: Solubility of the compound in HEPES buffer. Format: physicochemical.
Data set [2] concerns the target T1, Peroxisome proliferator-activated receptor alpha (Homo sapiens, UniProt Q07869).
T1 sequence (Q07869 whole entry): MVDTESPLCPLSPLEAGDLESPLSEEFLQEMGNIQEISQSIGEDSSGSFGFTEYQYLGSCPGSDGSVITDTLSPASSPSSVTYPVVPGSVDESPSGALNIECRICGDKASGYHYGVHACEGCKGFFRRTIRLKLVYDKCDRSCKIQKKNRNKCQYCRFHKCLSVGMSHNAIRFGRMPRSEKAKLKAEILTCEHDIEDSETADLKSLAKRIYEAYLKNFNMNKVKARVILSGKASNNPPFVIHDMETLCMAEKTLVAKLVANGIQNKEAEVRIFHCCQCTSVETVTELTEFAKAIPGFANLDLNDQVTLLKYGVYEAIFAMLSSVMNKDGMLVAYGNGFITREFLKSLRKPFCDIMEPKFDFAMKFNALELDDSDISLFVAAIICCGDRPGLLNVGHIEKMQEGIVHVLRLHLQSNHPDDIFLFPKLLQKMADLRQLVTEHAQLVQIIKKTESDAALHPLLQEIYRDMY
Description: Agonist activity at human GAL4-fused PPARalpha ligand binding domain expressed in HepG2 cells after 20 hrs by luciferase reporter gene transactivation assay. It counts as cell-based. The method in brief: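 HepG2 cells in MEM with 10% heat-inactivated FBS, seeded at 10⁵ cells/well and transfected after 24 h by calcium phosphate. Plasmids: Gal4-PPARα LBD (30 ng), pGal5TKpGL3 luciferase reporter (100 ng) and pCMVβgal (250 ng). Ligands added 4 h post-transfection, for 20 h, in triplicate. Luciferase read in cell extracts, with β-galactosidase activity measured alongside; experiments repeated at least twice.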
On the technique in general: A reporter such as luciferase makes a cellular process visible.

The target of data set [3] is T2, Peroxisome proliferator-activated receptor gamma (Homo sapiens, UniProt P37231).
T2 sequence (P37231 whole entry): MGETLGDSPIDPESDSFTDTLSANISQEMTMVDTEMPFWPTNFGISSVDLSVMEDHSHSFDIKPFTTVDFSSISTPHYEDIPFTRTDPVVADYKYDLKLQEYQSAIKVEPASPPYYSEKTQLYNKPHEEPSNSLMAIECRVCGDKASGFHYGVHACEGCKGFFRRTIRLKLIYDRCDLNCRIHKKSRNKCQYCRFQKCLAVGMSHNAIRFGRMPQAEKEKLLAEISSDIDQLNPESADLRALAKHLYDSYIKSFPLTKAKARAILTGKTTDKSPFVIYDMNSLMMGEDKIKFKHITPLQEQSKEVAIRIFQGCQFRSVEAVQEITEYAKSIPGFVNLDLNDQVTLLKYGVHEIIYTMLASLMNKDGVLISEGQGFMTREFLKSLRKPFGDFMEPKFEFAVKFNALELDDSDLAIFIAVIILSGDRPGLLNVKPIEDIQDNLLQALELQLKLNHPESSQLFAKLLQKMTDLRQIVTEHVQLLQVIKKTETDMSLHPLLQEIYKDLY
Description: Agonist activity at human GAL4-fused PPARgamma ligand binding domain expressed in HepG2 cells after 20 hrs by luciferase reporter gene transactivation assay. Format: cell-based.

In data set [4] the target is T3, Peroxisome proliferator-activated receptor delta (Homo sapiens, UniProt Q03181).
T3 sequence (Q03181 whole entry): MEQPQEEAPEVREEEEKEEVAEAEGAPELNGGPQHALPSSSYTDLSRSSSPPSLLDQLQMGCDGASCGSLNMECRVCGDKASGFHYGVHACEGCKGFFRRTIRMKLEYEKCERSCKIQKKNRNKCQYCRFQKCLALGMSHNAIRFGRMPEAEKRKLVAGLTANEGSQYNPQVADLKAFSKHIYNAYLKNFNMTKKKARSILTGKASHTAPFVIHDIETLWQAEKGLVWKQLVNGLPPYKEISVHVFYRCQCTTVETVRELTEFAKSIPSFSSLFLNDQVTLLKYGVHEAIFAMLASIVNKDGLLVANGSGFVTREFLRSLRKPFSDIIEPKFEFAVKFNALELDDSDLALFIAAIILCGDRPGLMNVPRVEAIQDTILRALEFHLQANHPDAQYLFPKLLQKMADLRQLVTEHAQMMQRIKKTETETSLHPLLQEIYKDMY
Description: Agonist activity at human GAL4-fused PPARdelta ligand binding domain expressed in COS-1 cells after 20 hrs by luciferase reporter gene transactivation assay. It counts as cell-based.

Data set [5] deals with Mus musculus. Description: Reduction of body weight in high fat diet fed-induced obesity and insulin resistance C57Bl/6J mouse model at 10 mg/kg/day, po administered once daily for 2 weeks relative to control. Format: functional. Put shortly:
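Male C57Bl/6J mice, 6 weeks old, on high-fat diet for 16 weeks. Then dosed once daily for 2 weeks by oral gavage in 0.5% hypromellose; doses chosen in a preliminary dose-finding study. Body weight measured at end of treatment versus HFD controls, 6 mice per group.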

In data set [6] the target is T4, Peroxisome proliferator-activated receptor alpha (Homo sapiens) (UniProt Q07869).
T4 sequence (whole entry): T1 sequence (Q07869 whole entry)
Description: Agonist activity at human GAL4-fused PPARalpha ligand binding domain expressed in HepG2 cells after 20 hrs by luciferase reporter gene transactivation assay relative to WY14643. It counts as cell-based. Put shortly:
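GAL4-human PPARα LBD chimera (30 ng) with Gal5-TK luciferase reporter (100 ng) and pCMVβgal (250 ng), calcium-phosphate transfected into HepG2 (MEM, 10% FBS) seeded 10⁵ cells/well. Ligands added 4 h post-transfection for 20 h, in triplicate. Luciferase read in cell extracts, normalised to β-galactosidase activity. Experiments repeated at least twice.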

For data set [7], the system named is Mus musculus. In words: Reduction of visceral fat weight in high fat diet fed-induced obesity and insulin resistance C57Bl/6J mouse model at 10 mg/kg/day, po administered once daily for 2 weeks measured on day 12 by in vivo magnetic resonance imaging analysis. It counts as functional, organism-based. The method in brief:
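Mice fed a high-fat diet for 16 weeks were gavaged daily for 2 weeks in 0.5% hypromellose. Under 1% isoflurane they were scanned at 4.7 T with sixteen 1 mm axial T1-weighted slices from kidneys to bladder. Visceral fat was expressed as percentage of total image area, 3 mice per group.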

The target of data set [8] is T5, Peroxisome proliferator-activated receptor gamma (Homo sapiens) (UniProt P37231).
T5 sequence (whole entry): T2 sequence (P37231 whole entry)
To be noted: BL21-DE3.

The target in data set [9] is T2, Peroxisome proliferator-activated receptor gamma. In words: Binding affinity to PPARgamma ligand binding domain by isothermal titration calorimetry. In general terms: In ITC the heat of successive injections is recorded.
The test system of data set [10] is Mus musculus. In words: Induction of PPARalpha-mediated upregulation of Acox1 mRNA expression in liver of high fat diet fed-induced obesity and insulin resistance C57Bl/6J mouse model at 100 mg/kg/day, po administered once daily for 2 weeks by real time qPCR analysis. It counts as functional, organism-based. Put shortly:
(§1)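 Livers came from mice fed a high-fat diet for 16 weeks, then gavaged once daily for 2 weeks in 0.5% hypromellose, and were snap-frozen at sacrifice. Total RNA was extracted with Trizol and cleaned up on RNeasy columns. 1 μg RNA was used for mRNA quantitation.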
(In general: Real-time PCR tracks product formation cycle by cycle.)

Data set [11] has as its system Mus musculus. In words: Induction of PPARalpha-mediated upregulation of Acadm mRNA expression in liver of high fat diet fed-induced obesity and insulin resistance C57Bl/6J mouse model at 100 mg/kg/day, po administered once daily for 2 weeks by real time qPCR analysis. Format: functional, organism-based. Put shortly:
as §1

For data set [12], the system named is Mus musculus. In words: Increase in liver weight in high fat diet fed-induced obesity and insulin resistance C57Bl/6J mouse model at 100 mg/kg/day, po administered once daily for 2 weeks. Format: functional, organism-based.
For data set [13], the system named is Mus musculus. Description: Induction of PPARalpha-mediated upregulation of Acadl mRNA expression in liver of high fat diet fed-induced obesity and insulin resistance C57Bl/6J mouse model at 100 mg/kg/day, po administered once daily for 2 weeks by real time qPCR analysis. It counts as functional, organism-based. The method in brief: as §1
The subject of data set [14] is HT-29. In words: Antitumor activity against human HT-29 cells assessed as inhibition of cell proliferation after 1 day by MTT assay. Format: functional, cell-based. To be noted: HT-29, 24 h. The method in brief: (§2)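 MTT assay with 10,000 cells/well seeded on day 1. Ligands added on day 2 at 1, 5, 10, 50 and 100 μM, from 20 mM DMSO stocks, for 1 or 2 days. Six replicate wells per drug, untreated control column. IC50 is the concentration giving 0.5 fraction affected versus untreated controls, taken from dose–effect curves. Each experiment in triplicate.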

In data set [15] the test system is LoVo. In words: Antitumor activity against human LoVo cells assessed as inhibition of cell proliferation after 2 days by MTT assay. It counts as functional, cell-based. The settings on record: 48 h. The method in brief: as §2
Data set [16] has as its system HCT-15. Description: Antitumor activity against human HCT15 cells assessed as inhibition of cell proliferation after 1 day by MTT assay. It counts as functional, cell-based. The settings on record: HCT-15, 24 h. The method in brief:
as §2

Data set [17] has as its system HCT-15. Description: Antitumor activity against human HCT15 cells assessed as inhibition of cell proliferation after 2 days by MTT assay. Format: functional, cell-based. The settings on record: HCT-15, 48 h. Put shortly:
as §2

Data set [18] deals with HT-29. In words: Antitumor activity against human HT-29 cells assessed as inhibition of cell proliferation after 2 days by MTT assay. Format: functional, cell-based. To be noted: HT-29, 48 h. The method in brief:
as §2

Data set [19] has as its system LoVo. Description: Antitumor activity against human LoVo cells assessed as inhibition of cell proliferation after 1 day by MTT assay. Format: functional, cell-based. The settings on record: 24 h. Put shortly:
as §2

Data set [20] concerns HT-29. Description: Induction of apoptosis in human HT-29 cells at IC50 by Annexin V-FITC/propidium iodide staining based flow cytometry. It counts as functional, cell-based. To be noted: TDE = time-dependent effect.

The source made the active and inactive calls. The calls are words filed in the database; no cut-off is given here.

On to `CCCCCCCN(CCc1ccc(O[C@@H](Cc2ccccc2)C(=O)O)cc1)c1nc2ccccc2o1.NC1CCCCC1`, for which the solubility result in data set [1] is recorded as “Insoluble”. Moreover, the EC50 – broadly, the midpoint of the concentration-response curve – in data set [2] (hepg2) was “Not Active”; in data set [3] (read-out: EC50) it was 1700 nM; in data set [4] (cos-1) it was “Not Active”.
Turning to `CN(CCOc1ccc(CC2SC(=O)NC2=O)cc1)c1ccccn1` (centres undefined) [ROSIGLITAZONE], the inhibition entry in the data set on Mus musculus [5] and in the data set on Mus musculus [7] was “inactive” each time. In addition, the Emax result in [6] was “inactive”. The EC50 result in [2] (hepg2) was “Not Active”.
Regarding `CCCc1c(OCCCOc2ccc(OCC(=O)O)cc2)ccc(C(C)=O)c1O`, the EC50 result in data set [2] (hepg2) is “Not Active”; in data set [3] (hepg2) it was “Not Active”; in data set [4] (read-out: EC50) it was 21 nM.
Turning to `Cc1cccc(Nc2cc(Cl)nc(SCC(=O)O)n2)c1C` [PIRINIXIC ACID], the concentration giving a half-maximal response (EC50) result in [3] (hepg2) is given as “Not Active”.
Take `CCCCCCCN(CCc1ccc(O[C@@H](C)C(=O)O)cc1)c1nc2ccccc2o1`: the deltaT in data set [8] came to 2 °C. The Emax in data set [6] turned out to be 78%. The EC50 in data set [2] (read-out: EC50) stood at 620 nM; in data set [3] (read-out: EC50) it was 2300 nM; in data set [4] (read-out: EC50), 850 nM. Besides, the Kd (commonly a measure of binding affinity in units of concentration) in [9] amounted to 3300 nM.
`CCCCCCCN(CCc1ccc(O[C@H](C)C(=O)O)cc1)c1nc2ccccc2o1` registered a deltaT in data set [8] of 2 °C. The Emax in [6] turned out to be 93%. Further, the EC50 was 25 nM in data set [2] (read-out: EC50), 150 nM in [3] (read-out: EC50) and 130 nM in data set [4] (read-out: EC50). The same compound showed a Kd in data set [9] of 1500 nM.
Consider `CC(C)OC(=O)C(C)(C)Oc1ccc(C(=O)c2ccc(Cl)cc2)cc1`, for which the result with Mus musculus [10], in the data set with Mus musculus [11], in the data set with Mus musculus [12] and in the data set with Mus musculus [13] was Active.
Turning to `Cc1c(C)c2c(c(C)c1O)CCC(C)(COc1ccc(CC3SC(=O)NC3=O)cc1)O2` (centres undefined) [TROGLITAZONE], the IC50 (commonly the concentration needed to halve the response being measured) was > 100000 nM with HT-29 [14]; 65000 nM in the data set on LoVo [15]; > 100000 nM with HCT-15 [16]; 50900 nM in the data set with HCT-15 [17]; 50000 nM in the data set with HT-29 [18]; > 100000 nM with LoVo [19]. Besides, the Activity result with HT-29 [20] is “tde”.
On to `CCCCCCCN(CCc1ccc(O[C@H](Cc2ccccc2)C(=O)O)cc1)c1nc2ccccc2o1.NC1CCCCC1`, for which the solubility entry in [1] was “Insoluble”. Also, the EC50 was 1720 nM in [2] (read-out: EC50), 2700 nM in data set [3] (read-out: EC50) and “Not Active” in data set [4] (cos-1).
In turn, `CCCCCCCN(CCc1ccc(OCC(=O)O)cc1)c1nc2ccccc2o1` yielded an Emax in data set [6] of 87%. The EC50 was found to be 122 nM in [2] (read-out: EC50), 800 nM in data set [3] (read-out: EC50) and 570 nM in [4] (read-out: EC50). For the same compound, in data set [9], the Kd worked out at 7700 nM.

For the origin of these results see ChEMBL document CHEMBL2202967, “Synthesis, characterization and biological evaluation of ureidofibrate-like derivatives endowed with peroxisome proliferator-activated receptor activity” (J Med Chem, 2012).
